ChEMBL document CHEMBL2434854, “Synthesis and anticancer activity of some novel trifluoromethylquinolines carrying a biologically active benzenesulfonamide moiety” (Eur J Med Chem, 2013)
pIC50: −log10 of the molar value.

Tests used:
Assay type in all cases: functional, cell-based; call rule not given here
HT-1080 = test: Anticancer activity against human HT1080 cells after 48 hrs by SRB assay; details: HT-1080, 48 h
In short: (§1)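 Cells seeded 10^4 cells/well and allowed to attach for 24 h, then exposed to compounds dissolved in DMSO at 10, 25, 50 and 100 μM, triplicate wells per concentration, for 48 h at 37 °C in 5% CO2. Fixed, stained 30 min with 0.4% (wt/vol) SRB in 1% acetic acid, washed four times with 1% acetic acid, dye recovered in Tris-EDTA, absorbance read. IC50 taken from survival curves; doxorubicin reference.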

MDA-MB-231 = test: Anticancer activity against human MDA-MB-231 cells after 48 hrs by SRB assay; details: for pIC50: Homo sapiens, MDA-MB-231, 48 h, read-out: IC50; for IC50: mda-mb-231; in short: as §1
HepG2 = test: Anticancer activity against human HepG2 cells after 48 hrs by SRB assay; details: for IC50: hepg2; for pIC50: Homo sapiens, HepG2, 48 h, read-out: IC50; in short: as §1
HeLa = test: Anticancer activity against human HeLa cells after 48 hrs by SRB assay; details: for pIC50: Homo sapiens, HeLa, 48 h, read-out: IC50; for IC50: hela; in short: as §1
[1] = Anticancer activity against human […] cells after 48 hrs by SRB assay; details: for pIC50: Homo sapiens, 48 h, read-out: IC50; in short: as §1
LoVo = test: Anticancer activity against human LoVo cells after 48 hrs by SRB assay; details: for pIC50: Homo sapiens, LoVo, 48 h, read-out: IC50; for IC50: lovo; in short: as §1

pIC50 (HT-1080) | pIC50 (MDA-MB-231) | IC50 (HepG2) | pIC50 (HeLa) | pIC50 (LoVo) | pIC50 (HepG2) | IC50 (MDA-MB-231) | IC50 (HeLa) | IC50 (LoVo) | SMILES | IC50 [1] | pIC50 [1]
4.48 | 4.44 | Not Active | 4.49 | 4.35 |  |  |  |  | Cc1cc(C)nc(NS(=O)(=O)c2ccc(Nc3ccnc4cc(C(F)(F)F)ccc34)cc2)n1 | Not Active | 
4.47 | 4.13 |  | 4.01 | 4.47 | 4.47 |  |  |  | Cc1cc(NS(=O)(=O)c2ccc(Nc3ccnc4cc(C(F)(F)F)ccc34)cc2)on1 |  | 4.13
4.53 | 4.51 |  | 4.34 | 4.27 | 4.03 |  |  |  | Nc1ccc(S(=O)(=O)Nc2ccnc3cc(C(F)(F)F)ccc23)cc1 |  | 4.53
4.55 | 4.31 |  | 4.16 | 4.06 | 4.55 |  |  |  | O=S(=O)(Nc1ccccn1)c1ccc(N/C(S)=N\c2ccnc3cc(C(F)(F)F)ccc23)cc1 |  | 4.47
4.75 | 4.74 |  | 4.45 | 4.71 | 4.56 |  |  |  | O=C(Nc1ccccc1)NS(=O)(=O)c1ccc(Nc2ccnc3cc(C(F)(F)F)ccc23)cc1 |  | 4.73
4.49 |  | Not Active |  |  |  | Not Active | Not Active | Not Active | Cc1ccnc(NS(=O)(=O)c2ccc(Nc3ccnc4cc(C(F)(F)F)ccc34)cc2)n1 |  | 4.20
4.54 | 4.53 | Not Active | 4.51 | 4.51 |  |  |  |  | Cc1ccnc(NS(=O)(=O)c2ccc(N/C(S)=N\c3ccnc4cc(C(F)(F)F)ccc34)cc2)n1 |  | 4.51
4.59 | 4.28 | Not Active | 4.39 | 4.52 |  |  |  |  | O=C(Nc1ccccc1)Nc1ccc(S(=O)(=O)Nc2ccnc3cc(C(F)(F)F)ccc23)cc1 |  | 4.61
4.30 | 4.54 | Not Active | 4.38 | 4.61 |  |  |  |  | N=C(N)NS(=O)(=O)c1ccc(Nc2ccnc3cc(C(F)(F)F)ccc23)cc1 |  | 4.26
4.39 | 4.04 | Not Active | 4.15 |  |  |  |  | Not Active | O=S(=O)(Nc1nccs1)c1ccc(Nc2ccnc3cc(C(F)(F)F)ccc23)cc1 |  | 4.18
4.41 |  |  | 4.08 | 4.30 | 4.08 | Not Active |  |  | COc1cc(NS(=O)(=O)c2ccc(Nc3ccnc4cc(C(F)(F)F)ccc34)cc2)nc(OC)n1 |  | 4.42
4.56 | 4.55 |  |  | 4.17 | 4.43 |  | Not Active |  | Cc1noc(NS(=O)(=O)c2ccc(N/C(S)=N\c3ccnc4cc(C(F)(F)F)ccc34)cc2)c1C |  | 4.47
4.50 | 4.41 |  |  | 4.44 | 4.39 |  | Not Active |  | Cc1noc(NS(=O)(=O)c2ccc(Nc3ccnc4cc(C(F)(F)F)ccc34)cc2)c1C |  | 4.28
4.54 | 4.35 |  |  | 4.46 | 4.38 |  | Not Active |  | O=S(=O)(Nc1ncccn1)c1ccc(N/C(S)=N\c2ccnc3cc(C(F)(F)F)ccc23)cc1 |  | 4.42
4.56 | 4.61 |  | 4.02 | 4.17 | 4.55 |  |  |  | O=S(=O)(Nc1nccs1)c1ccc(N/C(S)=N\c2ccnc3cc(C(F)(F)F)ccc23)cc1 |  | 4.57
4.59 | 4.31 |  |  | 4.40 | 4.18 |  | Not Active |  | COc1ncnc(NS(=O)(=O)c2ccc(Nc3ccnc4cc(C(F)(F)F)ccc34)cc2)c1OC |  | 4.43
4.25 | 4.46 |  | 4.21 | 4.58 | 4.29 |  |  |  | NS(=O)(=O)c1ccc(Nc2ccnc3cc(C(F)(F)F)ccc23)cc1 |  | 4.10
4.56 | 4.10 |  | 4.22 |  | 4.55 |  |  | Not Active | Cc1cc(NS(=O)(=O)c2ccc(N/C(S)=N\c3ccnc4cc(C(F)(F)F)ccc34)cc2)on1 |  | 4.22
4.53 | 4.28 |  | 4.48 | 4.40 | 4.14 |  |  |  | Cc1cc(C)nc(NS(=O)(=O)c2ccc(N/C(S)=N\c3ccnc4cc(C(F)(F)F)ccc34)cc2)n1 |  | 4.36
4.55 | 4.23 |  | 4.42 | 4.52 | 4.55 |  |  |  | CC(=O)NS(=O)(=O)c1ccc(N/C(S)=N\c2ccnc3cc(C(F)(F)F)ccc23)cc1 |  | 4.42
4.57 | 4.26 | Not Active | 4.11 | 4.56 |  |  |  |  | O=S(=O)(Nc1ncccn1)c1ccc(Nc2ccnc3cc(C(F)(F)F)ccc23)cc1 |  | 4.47
4.53 | 4.28 |  | 4.27 | 4.12 | 4.12 |  |  |  | COc1cc(NS(=O)(=O)c2ccc(N/C(S)=N\c3ccnc4cc(C(F)(F)F)ccc34)cc2)nc(OC)n1 |  | 4.19
4.38 | 4.12 |  |  | 4.29 | 4.34 |  | Not Active |  | CC(=O)NS(=O)(=O)c1ccc(Nc2ccnc3cc(C(F)(F)F)ccc23)cc1 |  | 4.19
4.59 | 4.28 |  | 4.47 | 4.25 | 4.08 |  |  |  | O=S(=O)(Nc1ccnn1-c1ccccc1)c1ccc(Nc2ccnc3cc(C(F)(F)F)ccc23)cc1 |  | 4.28
4.64 | 4.08 |  |  | 4.55 | 4.11 |  | Not Active |  | COc1ncnc(NS(=O)(=O)c2ccc(N/C(S)=N\c3ccnc4cc(C(F)(F)F)ccc34)cc2)c1OC |  | 4.09
4.61 |  |  | 4.62 | 4.62 | 4.48 | Not Active |  |  | N=C(N)NS(=O)(=O)c1ccc(N/C(S)=N\c2ccnc3cc(C(F)(F)F)ccc23)cc1 |  | 4.62
4.51 | 4.28 |  | 4.44 | 4.46 | 4.28 |  |  |  | NS(=O)(=O)c1ccc(N/C(S)=N\c2ccnc3cc(C(F)(F)F)ccc23)cc1 |  | 4.44
4.38 | 4.74 |  | 4.35 | 4.69 | 4.34 |  |  |  | O=S(=O)(Nc1ccccn1)c1ccc(Nc2ccnc3cc(C(F)(F)F)ccc23)cc1 |  | 4.52

SMILES | pIC50 (HT-1080) | pIC50 (MDA-MB-231) | IC50 (HepG2) | pIC50 (HeLa) | pIC50 (LoVo) | pIC50 (HepG2) | IC50 (MDA-MB-231) | IC50 (HeLa) | IC50 (LoVo) | IC50 [1] | pIC50 [1]
COc1cccc2c1C(=O)c1c(O)c3c(c(O)c1C2=O)C[C@@](O)(C(=O)CO)C[C@@H]3O[C@H]1C[C@H](N)[C@H](O)[C@H](C)O1 [DOXORUBICIN] | 4.72 | 4.47 |  | 4.52 | 4.61 | 4.57 |  |  |  |  | 4.48
